Assay outcomes (PubChem)
Hits are enriched below; roughly 4% of the tested compounds scored in any of these assays.
MT stabilizer: microtubule stabilization, imaging screen; HeLa tubulin immunostaining HCS, 24 h; share of cells brighter than vehicle mean+2SD; % tubulin-high responders, % at 10 µM; actives 0.83% (n = 200,000);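 active = plate Z-score above 3 for both tubulin-high and condensed-nucleus cell shares, with cell loss under 80%, at 10 µM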;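 note: anti alpha tubulin signal scored within the nucleus-defined area of each cell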
Pf gametocyte: kills late stage P. falciparum gametocytes; P. falciparum stage V gametocytes, ATP luminescence, 24 h; inhibition, % at 10.9 µM; actives 0.065% (n = 150,000); AID 743093;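 active = inhibition above the mean plus 3 SD of compounds within the control limits, set per campaign, cut at about 38% in these data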;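 note: 0% = DMSO wells and 100% = medium only without gametocytes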
WT yeast gro inh: growth inhibition of WT yeast, mitochondrial fusion screen. mitochondrial fusion phenotypic screen, WT strain. inhibition, % at 10 µM. actives 2.1% (n = 190,000); in the data active = inhibition above about 58%; tested in S. cerevisiae
Cl transport mod: modulators of human KCC2 chloride dependent transport; B-score of Tl+ flux slope (higher = more flux/activation; lower = inhibition) at 10 µM; actives 2.2% (n = 190,000); AID 1456; KCC2 cells, thallium flux FluoZin-2 fluorescence; Q9H2X9;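 active = thallium flux slope and its plate-corrected score both differing from the plate sample mean at a set confidence after two filtering rounds, in either direction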;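 note: slope of fluorescence scaled to starting intensity during 10 to 20 s after thallium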
b-catenin transl: modulators of beta-catenin nuclear translocation; HeLa beta-catenin nuclear translocation, immunofluorescence imaging; nuclear translocation activity, % at 5 µM; actives 0.3% (n = 190,000); AID 1665;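 active = nuclear translocation activity above 50% at 5 µM, with a well cell count of 50 or more; inconclusive = wells under 50 cells across six images, flagged as toxic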;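 note: per-cell ratio of nuclear to cytoplasmic median beta-catenin stain intensity; plate controls were DMSO negative control for no effect and GSK-3 inhibitor IX positive control for full effect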
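Test system: human HeLa cells, endogenous beta-catenin. Times: 24 h compound exposure, 37°C. Measured by: beta-catenin immunofluorescence imaging with DAPI.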
KCC2 secondary: confirmation of human KCC2 transport modulators; HEK293-KCC2, thallium flux, FluoZin2 fluorescence; stronger effect = higher value; shares compounds with Cl transport mod; normalised thallium flux (F/F0 slope) at 10 µM; actives 15% (n = 3,700);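 active = thallium flux slope above the same plate's solvent-only control mean plus 3 SD; inconclusive = the two replicate wells disagree; inactive = no significant difference from solvent-only control wells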
KCC2 bumet counter: bumetanide-insensitive thallium flux in KCC2 cells with ouabain, counter-screen. shares compounds with Cl transport mod. HEK293-KCC2 + bumetanide/ouabain, thallium flux FluoZin2; stronger effect = higher value. normalized thallium flux at 10 µM. actives 49% (n = 3,700);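 active = thallium entry rate above the same plate's blocked-transporter control wells by more than 3 SD; inconclusive = the two repeat wells disagree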;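 note: raw slope of fluorescence over initial fluorescence between 10 and 20 s after thallium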
KCC2 sec2: KCC2 (human) modulation, second secondary assay; shares compounds with Cl transport mod; HEK293-KCC2, thallium flux FluoZin2 fluorescence; actives lie on both sides; F/F0 rise rate, 10–20 s post-thallium; normalized thallium flux at 10 µM; actives 23% (n = 3,700); AID 1715;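 active = thallium flux slope more than 3 SD above or below the plate's solvent-only control mean, mostly below; inconclusive = the two repeat wells disagreed; inactive = no significant shift from solvent-only controls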;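 note: raw slope with 0.1% DMSO as baseline and bumetanide as block control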
HEK counter1: counter-screen for KCC2 modulators: effect in parental HEK293 cells; shares compounds with Cl transport mod; thallium flux FluoZin2, ouabain; baseline-ratio fluorescence slope, 10–20 s after thallium; thallium flux rate (normalised fluorescence) at 10 µM; actives 46% (n = 3,700); AID 1716;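 active = thallium flux rate significantly above the same plate's solvent-only control wells, beyond their mean plus 3 SD; inconclusive = the two replicate wells gave conflicting results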
KCC2 ouabain: modulates human KCC2 on retest with ouabain | shares compounds with Cl transport mod | HEK293-KCC2, thallium flux FluoZin2 fluorescence; bidirectional: low = inhibitor, high = activator | raw Tl+ flux slope (below DMSO = inhibition, above = activation) at 10 µM | actives 48% (n = 3,700);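 active = thallium flux slope beyond 3 SD from same-plate DMSO control mean in most replicates, usually higher, sometimes lower; inconclusive = repeat tests gave conflicting results; inactive = no significant difference from controls in most replicates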;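 note: slope of initial-normalized fluorescence between seconds 10 and 20 after thallium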
HEK counter2: acts in parental HEK cells, second KCC2 counter-screen. thallium flux slope at 10 µM. HEK293 parental, thallium flux FluoZin-2 fluorescence slope. shares compounds with Cl transport mod. AID 1718. actives 33% (n = 3,700);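 active = thallium flux slope above the same plate's solvent-control mean plus 3 SD in both duplicate wells; inconclusive = duplicate wells that disagreed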;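 note: run without ouabain in cells lacking the KCC2 cotransporter; slope of fluorescence scaled to its starting value between 10 and 20 s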
Active calls of the source: *.

For Cn1c(SCC(=O)Nc2nc3c(s2)CCCC3)nnc1-c1ccccc1 the results were MT stabilizer 2, WT yeast gro inh 12, Cl transport mod -4.8*, b-catenin transl -8, KCC2 secondary 0.0074, KCC2 bumet counter 0.0054, KCC2 sec2 0.023*, HEK counter1 0.0082, KCC2 ouabain 0.018* and HEK counter2 0.012.
For COc1ccc(-c2oc3c(OC)c(OC)c(OC)c(O)c3c(=O)c2OC)cc1OC the results were MT stabilizer 3, WT yeast gro inh -2, Cl transport mod 0.75 and b-catenin transl -2.
For Cc1cccc(Cl)c1OCCCCn1ccnc1 the results were MT stabilizer 5, Pf gametocyte 6, WT yeast gro inh 25 and b-catenin transl 2.
Screening O=C(O)Cc1ccc(OCc2ccc(Cl)nc2)cc1 returned MT stabilizer 3, Pf gametocyte -11, WT yeast gro inh 0, Cl transport mod 0.17 and b-catenin transl 1.
For Cc1ccc(CSCCNC(=O)c2ccc(C)cc2)cc1 the results were MT stabilizer 3, WT yeast gro inh -15, Cl transport mod -3.8*, b-catenin transl -1, KCC2 secondary 0.0066, KCC2 bumet counter 0.0047, KCC2 sec2 0.024*, HEK counter1 0.0077, KCC2 ouabain 0.016* and HEK counter2 0.01.
For COC(=O)CNC(c1ccccc1)c1cc(Br)ccc1NS(=O)(=O)c1ccc(C)cc1 (stereo not given) the results were MT stabilizer 7, Pf gametocyte 11, WT yeast gro inh 5, Cl transport mod -0.065 and b-catenin transl 1.
`CC1CCN(CCCn2c(=S)[nH]c3ccccc3c2=O)CC1` gave MT stabilizer 2, WT yeast gro inh 8, Cl transport mod 0.59 and b-catenin transl 1.
O=c1nc(SCc2ccccc2Cl)nc(-c2ccc(Cl)cc2)[nH]1 was read as Pf gametocyte 6, Cl transport mod 67*, b-catenin transl 0, KCC2 secondary 0.0091, KCC2 bumet counter 0.0068, KCC2 sec2 0.036, HEK counter1 inconclusive, KCC2 ouabain inconclusive and HEK counter2 0.0094.
Nc1ccc2oc(-c3cccs3)nc2c1 was read as MT stabilizer 5, WT yeast gro inh 6, Cl transport mod -3.9*, b-catenin transl -1, KCC2 secondary 0.007, KCC2 bumet counter 0.0052, KCC2 sec2 0.031, HEK counter1 0.0084, KCC2 ouabain 0.019 and HEK counter2 0.011.
`O=C(NCC(c1cccs1)N1CCOCC1)c1ccccc1NS(=O)(=O)c1cccc([N+](=O)[O-])c1` (stereo not given) gave MT stabilizer 4, Pf gametocyte 12, WT yeast gro inh -14, Cl transport mod -1.5 and b-catenin transl -4.
Screening COc1ccc(OCC(O)CNC2CCCC2)cc1 (stereo not given) returned Pf gametocyte -18.
Screening COc1cccc(NC(=S)NN=C2CCC(C(C)(C)C)CC2)c1 (stereo not given) returned MT stabilizer 1, Pf gametocyte 3, WT yeast gro inh -6, Cl transport mod 4.9*, b-catenin transl -1, KCC2 secondary 0.006, KCC2 bumet counter 0.009*, KCC2 sec2 0.029, HEK counter1 0.012*, KCC2 ouabain 0.02 and HEK counter2 0.011.
Screening O=C(COc1ccccc1F)N1c2ccccc2CCc2ccccc21 returned MT stabilizer 3, Pf gametocyte -19, WT yeast gro inh -19, Cl transport mod -0.83 and b-catenin transl 0.
`Cc1cc(C)cc(NS(=O)(=O)c2ccc(NC(=S)NC(=O)c3cccs3)cc2)c1` gave MT stabilizer 4, Pf gametocyte -27, WT yeast gro inh 54, Cl transport mod 0.19 and b-catenin transl -2.
`N#CCOC(=O)C1CSC2(c3ccc(Br)cc3)CCC(=O)N12` (stereo not given) gave MT stabilizer 2, WT yeast gro inh -22, Cl transport mod -2.7 and b-catenin transl -1.
CCOC(=O)c1ccc(NC(=O)COC)cc1 was read as MT stabilizer 2 and WT yeast gro inh -11.
COc1ccc(Cl)cc1NS(=O)(=O)c1ccc(OC)c(OC)c1 was read as MT stabilizer 3, Pf gametocyte 14, WT yeast gro inh 4, Cl transport mod -0.41 and b-catenin transl 3.
For O=[N+]([O-])c1ccccc1/C=C/C=N/n1c(-c2ccc(Cl)cc2)n[nH]c1=S the results were MT stabilizer 2, Pf gametocyte -30, WT yeast gro inh -1, Cl transport mod 3.6*, b-catenin transl 0, KCC2 secondary 0.0075, KCC2 bumet counter 0.0092*, KCC2 sec2 0.033, HEK counter1 0.01*, KCC2 ouabain inconclusive and HEK counter2 0.012*.
Screening CCCC1=NN2C(=N)/C(=C\c3cc(C)n(-c4cc(C)cc(C)c4)c3C)C(=O)N=C2S1 returned MT stabilizer 3, WT yeast gro inh 14, Cl transport mod 12*, b-catenin transl -1, KCC2 secondary 0.01, KCC2 bumet counter 0.015*, KCC2 sec2 0.034, HEK counter1 inconclusive, KCC2 ouabain 0.025* and HEK counter2 0.013.
Screening CC(O)(CS(=O)(=O)Cc1ccc(Cl)cc1)C(=O)Nc1cccc(C(F)(F)F)c1 (stereo not given) returned MT stabilizer 0 and WT yeast gro inh 2.
O=C1NC(=O)/C(=C/c2ccccc2OCc2ccccc2)S1 was read as MT stabilizer 3, Pf gametocyte -8, WT yeast gro inh 25, Cl transport mod -5.7*, b-catenin transl 4, KCC2 secondary 0.0086, KCC2 bumet counter 0.0071, KCC2 sec2 0.033, HEK counter1 0.0064, KCC2 ouabain 0.015* and HEK counter2 inconclusive.
